Assay results as given in ChEMBL document CHEMBL3616462, “Synthesis and antiviral activity of maleopimaric and quinopimaric acids' derivatives” (Bioorg Med Chem, 2015).
pEC50: −log10 of the molar value.

How the values were obtained:
[1] = Antiviral activity against Influenza A virus (A/California/07/2009(H1N1)) infected in MDCK cells; format: functional, cell-based
[2] = Cytotoxicity against Influenza A virus (A/California/07/2009(H1N1)) infected MDCK cells; format: cell-based, Canis lupus familiaris; settings: dog
[3] = Selectivity index, ratio of CC50 for Influenza A virus (A/California/07/2009(H1N1)) infected MDCK cells to EC50 for antiviral activity against Influenza A virus H1N1 (A/California/07/2009(H1N1)) infected in MDCK cells; format: toxicity, cell-based; settings: dog; read-out: Ratio CC50/EC50
[4] = Antiviral activity against Influenza A virus (A/Brisbane/10/2007(H3N2)) infected in MDCK cells; format: functional, cell-based
[5] = Cytotoxicity against Influenza A virus (A/Brisbane/10/2007(H3N2)) infected MDCK cells; format: cell-based, Canis lupus familiaris; settings: dog
[6] = Selectivity index, ratio of CC50 for Influenza A virus (A/Brisbane/10/2007(H3N2)) infected MDCK cells to EC50 for antiviral activity against Influenza A virus (A/Brisbane/10/2007(H3N2)); format: toxicity, cell-based; settings: dog; read-out: Ratio CC50/EC50
[7] = Antiviral activity against Influenza A virus (A/Viet Nam/1203/2004(H5N1)) infected in MDCK cells; format: functional, cell-based
[8] = Cytotoxicity against Influenza A virus (A/Viet Nam/1203/2004(H5N1)) infected MDCK cells; format: cell-based, Canis lupus familiaris; settings: dog
[9] = Selectivity index, ratio of CC50 for Influenza A virus (A/Viet Nam/1203/2004(H5N1)) infected MDCK cells to EC50 for antiviral activity against Influenza A virus (A/Viet Nam/1203/2004(H5N1)) infected in MDCK cells; format: toxicity, cell-based; settings: dog; read-out: Ratio CC50/EC50
[10] = system: Influenza B virus; experiment: Antiviral activity against Influenza B virus (B/Florida/4/2006) in MDCK cells; format: functional, cell-based; settings: B/Florida/4/2006, MDCK
[11] = Cytotoxicity against Influenza B virus (B/Florida/4/2006) infected MDCK cells; format: cell-based, Canis lupus familiaris; settings: dog
[12] = Selectivity index, ratio of CC50 for Influenza B virus (B/Florida/4/2006) infected MDCK cells to EC50 for antiviral activity against Influenza B virus (B/Florida/4/2006) in MDCK cells; format: toxicity, cell-based; settings: dog; read-out: Ratio CC50/EC50
[13] = system: Hepatitis B virus; experiment: Antiviral activity against HBV infected in human HepG2(2.2.15) cells; format: functional, organism-based
In short: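 Primary anti-HBV screen in confluent 2.2.15 cells, run alongside a toxicity assay in the same cells. Compounds were supplied as DMSO solutions.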

[14] = Cytotoxicity against HBV infected human HepG2(2.2.15) cells; format: cell-based; settings: HBV infected HepG2(2.2.15) cells
In short: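 Toxicity was measured on confluent 2.2.15 cells alongside the primary anti-HBV assay. CC50 is given in µM.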

[15] = system: Hepatitis C virus; experiment: Antiviral activity against HCV infected in human Huh7ET cells assessed as reduction in HCV RNA-derived luciferase activity at 20 uM by luciferase reporter gene assay; format: functional, Hepacivirus hominis; settings: Huh-7
In short: (§1)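 HCV RNA replicon assay in Huh7 ET cells. Compounds were added in triplicate at a single concentration of 20 µM. Antiviral activity was read as HCV RNA-derived luciferase signal, expressed as % of control. Toxicity was read as β-actin RNA, % of control. SI = toxicity/antiviral activity. Interferon-α (2 IU/mL) was the positive control.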

[16] = Toxicity against human Huh7ET cells assessed as reduction in beta-actin RNA levels at 20 uM; format: cell-based, Huh-7; settings: values are per cent of control; for response, % of control at 20 µM: Huh7ET cells
In short: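 HCV RNA replicon assay in Huh7 ET cells. Compounds were added in triplicate at a single concentration of 20 µM. Cytotoxicity was read as β-actin RNA as % of control, alongside HCV RNA-derived luciferase activity. Interferon-α (2 IU/mL) was the positive control.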

[17] = Selectivity index, ratio of toxicity against human Huh7ET cells assessed as reduction in beta-actin RNA levels at 20 uM to antiviral activity against HCV infected in human Huh7ET cells assessed as reduction in HCV RNA-derived luciferase activity at 20 uM by luciferase reporter gene assay; format: cell-based, Huh-7; settings: read-out: Selectivity Index; in short: as §1
[18] = system: rhinovirus A2; experiment: Antiviral activity against human rhinovirus 2 infected in MDCK cells; format: functional, organism-based; settings: Rhinovirus A
[19] = Cytotoxicity against human rhinovirus 2 infected MDCK cells; format: cell-based, Canis lupus familiaris; settings: dog, MDCK cells infected with human rhinovirus 2
[20] = Selectivity index, ratio of CC50 for human rhinovirus 2 infected MDCK cells to EC50 for antiviral activity against human rhinovirus 2 infected in MDCK cells; format: toxicity, cell-based; settings: dog, MDCK cells infected with human rhinovirus 2; read-out: Ratio CC50/EC50
[21] = system: unidentified adenovirus; experiment: Antiviral activity against Adenovirus Chicago 65089 infected in human A549 cells; format: functional, organism-based; settings: Chicago 65089, A549
[22] = Cytotoxicity against Adenovirus Chicago 65089 infected human A549 cells; format: cell-based; settings: A549 cells infected with Adenovirus Chicago 65089
In short: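 Respiratory-virus panel screen on A-549 cells, with compounds supplied as DMSO solutions. CC50 is the cell inhibitory concentration at the 50% endpoint, in µM.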

[23] = Antiviral activity against SARS coronavirus Urbani infected in African green monkey Vero 76 cells; format: functional, cell-based; settings: Severe acute respiratory syndrome-related coronavirus
[24] = Cytotoxicity against SARS coronavirus Urbani infected African green monkey Vero 76 cells; format: cell-based; settings: chlorocebus sabaeus, Vero 76 cells infected with SARS coronavirus Urbani
[25] = system: human papillomavirus 11; experiment: Antiviral activity against HPV11 infected in PHK cells epithelial raft cultures by standard AACF screening assay; format: functional, organism-based; settings: human papillomavirus 11, PHK
[26] = Cytotoxicity against HPV11 infected PHK cells epithelial raft cultures by standard AACF screening assay; format: cell-based; settings: human

Row | SMILES | pEC50 [1] | CC50 [2] [µM] | selectivity ratio [3] | pEC50 [4] | CC50 [5] [µM] | selectivity ratio [6] | pEC50 [7] | CC50 [8] [µM] | selectivity ratio [9] | pEC50 [10] | CC50 [11] [µM] | selectivity ratio [12] | also measured
1 | CC(C)C1=C[C@]23CC[C@@H]4[C@](C)(CCC[C@@]4(C)C(=O)O)[C@H]2C[C@H]1[C@H]1C(=O)OC(=O)[C@H]13 | 4.51 | 48 | 1.5 | 4.43 | 44 | 1.2 | 4.49 | 35 | 1.1 | 4.57 | 36 | 1.3 | 
2 | CC(C)C1=C[C@@]23CC[C@@H]4[C@](C)(CCC[C@@]4(C)C(=O)O)[C@H]2C[C@@H]1[C@H]1C(=O)CCC(=O)[C@H]13 |  |  |  | 4.49 | 36 | 1.1 |  |  |  | 5.07 | 34 | 4 | pEC50 [13]: < 5.00; EC90 [13]: > 10 µM; CC50 [14]: 62 µM; inhibition at 20 µM [15]: 0%; response, % of control at 20 µM [16]: 88%; selectivity ratio at 20 µM [17]: < 1
3 | COC(=O)[C@]1(C)CCC[C@]2(C)[C@H]3C[C@H]4C(C(C)C)=C[C@]3(CC[C@H]21)[C@@H]1C(=O)[C@H]2O[C@H]2C(=O)[C@@H]14 | 4.54 | 34 | 1.2 | < 4.64 | 23 |  | 5.49 | 3.3 | 1 | 5.49 | 3.3 | 1 | 
4 | COC(=O)[C@]1(C)CCC[C@]2(C)[C@H]3C[C@H]4C(C(C)C)=C[C@]3(CC[C@H]21)[C@@H]1/C(=N/O)CCC2(OCCO2)[C@@H]14 | < 5.54 | 2.9 |  | 5.49 | 3.3 | 1 | 5.49 | 3.3 | 1 | 5.49 | 3.2 | 1 | pEC50 [18]: 5.49; CC50 [19]: 3.2 µM; selectivity ratio [20]: 1; pEC50 [21]: < 5.01; CC50 [22]: 9.8 µM; pEC50 [23]: < 5.62; CC50 [24]: 2.4 µM; pEC50 [25]: < 4.30; CC50 [26]: < 50 µM; pEC50 [13]: < 5.00; EC90 [13]: > 10 µM; CC50 [14]: 20 µM; inhibition at 20 µM [15]: 97.9%; response, % of control at 20 µM [16]: 0.2%; selectivity ratio at 20 µM [17]: < 1
5 | COC(=O)[C@]12CCC(=O)[C@H]1[C@@]13C=C(C(C)C)[C@@H]2C[C@@H]1[C@@]1(C)CCC[C@@](C)(C(=O)OC)[C@@H]1CC3 | 4.51 | 34 | 1.1 | 4.49 | 33 | 1 | 4.49 | 32 | 1 | < 4.51 | 31 |  | 
6 | COC(=O)[C@]12CC[C@H](O)[C@H]1[C@@]13C=C(C(C)C)[C@@H]2C[C@@H]1[C@@]1(C)CCC[C@@](C)(C(=O)OC)[C@@H]1CC3 | 4.49 | 35 | 1.1 | < 4.62 | 24 |  | 5.49 | 3.2 | 1 | < 5.51 | 3.1 |  | 
7 | COC(=O)[C@]1(C)CCC[C@]2(C)[C@H]3C[C@H]4C(C(C)C)=C[C@]3(CC[C@H]21)[C@@H]1C(=O)OC(=O)[C@@H]14 | 4.51 | 35 | 1.1 | 4.49 | 33 | 1 | 4.68 | 32 | 1.5 | < 5.06 | 8.7 |  | 
8 | COC(=O)[C@H](C)NC(=O)[C@]1(C)CCC[C@]2(C)[C@H]3C[C@H]4C(C(C)C)=C[C@]3(CC[C@H]21)[C@@H]1C(=O)OC(=O)[C@@H]14 | 4.49 | 34 | 1.1 | 4.49 | 33 | 1 | 4.49 | 33 | 1 | 4.49 | 33 | 1 | 
9 | COC(=O)[C@H](CCSC)NC(=O)[C@]1(C)CCC[C@]2(C)[C@H]3C[C@H]4C(C(C)C)=C[C@]3(CC[C@H]21)[C@@H]1C(=O)OC(=O)[C@@H]14 | 4.51 | 34 | 1.1 | < 4.52 | 30 |  | 4.49 | 32 | 1 | 4.49 | 32 | 1 | 
10 | COC(=O)[C@]1(C)CCC[C@]2(C)[C@H]3C[C@H]4C(C(C)C)=C[C@]3(CC[C@H]21)[C@@H]1C(=O)CCC(=O)[C@@H]14 | < 4.00 | > 100 |  | < 4.00 | > 100 |  | < 4.00 | > 100 |  | 4.49 | > 100 | > 3.1 | 
11 | COC(=O)[C@]1(C)CCC[C@]2(C)[C@H]3C[C@H]4C(C(C)C)=C[C@]3(CC[C@H]21)[C@@H]1C(=O)CC[C@H](OC(=O)CCC(=O)O)[C@@H]14 | < 4.00 | > 100 |  | < 4.00 | > 100 |  | 4.06 | > 100 | > 1.1 | < 4.00 | > 100 |  | 
12 | COC(=O)[C@]1(C)CCC[C@]2(C)[C@H]3C[C@H]4C(C(C)C)=C[C@]3(CC[C@H]21)[C@@H]1C(=O)CC[C@H](OC(=O)c2cccnc2)[C@@H]14 | 4.49 | 35 | 1.1 | 4.49 | 33 | 1 | 5.49 | 3.2 | 1 | 5.49 | 3.2 | 1 | 
13 | COC(=O)[C@]1(C)CCC[C@]2(C)[C@H]3C[C@H]4C(C(C)C)=C[C@]3(CC[C@H]21)[C@@H]1C(=O)CC[C@H](OC(=O)/C=C/c2ccccc2)[C@@H]14 | 4.51 | 35 | 1.1 | < 4.77 | 17 |  | < 5.05 | 9 |  | 5.00 | 24 | 2.4 | 
14 | COC(=O)[C@]1(C)CCC[C@]2(C)[C@H]3C[C@H]4C(=C(C)C)C5O[C@@]6(O)CCC(=O)[C@H]4[C@@H]6[C@@]53CC[C@H]21 |  |  |  |  |  |  |  |  |  |  |  |  | pEC50 [13]: < 5.00; EC90 [13]: > 10 µM; CC50 [14]: 59 µM; inhibition at 20 µM [15]: 68.4%; response, % of control ([16]; huh-7, 20 µM): 151.2%; selectivity ratio at 20 µM [17]: > 1
